Reference: ChEMBL document CHEMBL5058577, “EUbOPEN Chemogenomics Library 2 (Multiplex)” (2022)

Test system: Fibroblast
Experiment: Multiplex assay against human fibroblast
Format: toxicity, cell-based
Method in brief: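 Live cells carried four stains from seeding: Hoechst33342, BioTracker Green Microtubule Cytoskeleton Dye, MitoTracker Red and Annexin V Alexa Fluor 680. They were imaged on a CQ1 microscope at 37°C and 5% CO2 after compound addition. Using CellPathfinder machine-learning gating, cells were split into Hoechst high-intensity objects or normal cells, normal cells into healthy, pyknosed or fragmented nuclei, and pyknosed cells into mitotic or apoptotic; tubulin, mitochondrial-mass and membrane-permeability phenotypes are per cents of healthy-nucleus cells.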

[1] = 12 h, 1 µM, compound concentration 1 uM, replicate 1
[2] = 12 h, 1 µM, compound concentration 1 uM, replicate 2
[3] = 12 h, 10 µM, compound concentration 10 uM, replicate 1
[4] = 12 h, 10 µM, compound concentration 10 uM, replicate 2
[5] = 24 h, 1 µM, compound concentration 1 uM, replicate 1
[6] = 24 h, 1 µM, compound concentration 1 uM, replicate 2
[7] = 24 h, 10 µM, compound concentration 10 uM, replicate 1
[8] = 24 h, 10 µM, compound concentration 10 uM, replicate 2
[9] = 48 h, 1 µM, compound concentration 1 uM, replicate 1
[10] = 48 h, 1 µM, compound concentration 1 uM, replicate 2
[11] = 48 h, 10 µM, compound concentration 10 uM, replicate 1
[12] = 48 h, 10 µM, compound concentration 10 uM, replicate 2

CN(C)C(=O)Cn1cc(-c2ccc(-c3cncc4ccccc34)cc2)cn1
Population Apoptotic (%) [1]: 47%
Population Fragmented Nuclei (%) [1]: 10%
Population Healthy Nuclei (%) [1]: 72%
Population Hoechst High Intensity Objects (%) [1]: 0%
Population Membrane Permeable-Phenotype (%) [1]: 0%
Population Mitochondria Different-Phenotype (%) [1]: 5%
Population Mitotic Cells (%) [1]: 52%
Population Normal (%) [1]: 100%
Population Pyknosed Nuclei (%) [1]: 16%
Population Tubulin-Different-Phenotype (%) [1]: 31%
Total Cell Count [1]: 139
Population Apoptotic (%) [2]: 32%
Population Fragmented Nuclei (%) [2]: 33%
Population Healthy Nuclei (%) [2]: 46%
Population Hoechst High Intensity Objects (%) [2]: 5%
Population Membrane Permeable-Phenotype (%) [2]: 5%
Population Mitochondria Different-Phenotype (%) [2]: 2%
Population Mitotic Cells (%) [2]: 67%
Population Normal (%) [2]: 94%
Population Pyknosed Nuclei (%) [2]: 20%
Population Tubulin-Different-Phenotype (%) [2]: 54%
Total Cell Count [2]: 161
Population Apoptotic (%) [3]: 33%
Population Fragmented Nuclei (%) [3]: 13%
Population Healthy Nuclei (%) [3]: 69%
Population Hoechst High Intensity Objects (%) [3]: 4%
Population Membrane Permeable-Phenotype (%) [3]: 1%
Population Mitochondria Different-Phenotype (%) [3]: 12%
Population Mitotic Cells (%) [3]: 66%
Population Normal (%) [3]: 95%
Population Pyknosed Nuclei (%) [3]: 16%
Population Tubulin-Different-Phenotype (%) [3]: 52%
Total Cell Count [3]: 113
Population Fragmented Nuclei (%) [4]: 40%
Population Healthy Nuclei (%) [4]: 42%
Population Hoechst High Intensity Objects (%) [4]: 9%
Population Membrane Permeable-Phenotype (%) [4]: 18%
Population Mitochondria Different-Phenotype (%) [4]: 5%
Population Normal (%) [4]: 90%
Population Tubulin-Different-Phenotype (%) [4]: 81%
Total Cell Count [4]: 98
Population Apoptotic (%) [5]: 47%
Population Fragmented Nuclei (%) [5]: 12%
Population Healthy Nuclei (%) [5]: 73%
Population Hoechst High Intensity Objects (%) [5]: 5%
Population Membrane Permeable-Phenotype (%) [5]: 0%
Population Mitochondria Different-Phenotype (%) [5]: 3%
Population Mitotic Cells (%) [5]: 52%
Population Normal (%) [5]: 94%
Population Pyknosed Nuclei (%) [5]: 14%
Population Tubulin-Different-Phenotype (%) [5]: 37%
Total Cell Count [5]: 137
Population Apoptotic (%) [6]: 48%
Population Fragmented Nuclei (%) [6]: 40%
Population Healthy Nuclei (%) [6]: 38%
Population Membrane Permeable-Phenotype (%) [6]: 7%
Population Mitochondria Different-Phenotype (%) [6]: 5%
Population Mitotic Cells (%) [6]: 51%
Population Pyknosed Nuclei (%) [6]: 20%
Population Tubulin-Different-Phenotype (%) [6]: 61%
Total Cell Count [6]: 156
Population Apoptotic (%) [7]: 50%
Population Fragmented Nuclei (%) [7]: 20%
Population Healthy Nuclei (%) [7]: 62%
Population Hoechst High Intensity Objects (%) [7]: 8%
Population Membrane Permeable-Phenotype (%) [7]: 0%
Population Mitochondria Different-Phenotype (%) [7]: 12%
Population Mitotic Cells (%) [7]: 50%
Population Normal (%) [7]: 91%
Population Pyknosed Nuclei (%) [7]: 17%
Population Tubulin-Different-Phenotype (%) [7]: 59%
Total Cell Count [7]: 113
Population Apoptotic (%) [8]: 41%
Population Fragmented Nuclei (%) [8]: 41%
Population Healthy Nuclei (%) [8]: 43%
Population Hoechst High Intensity Objects (%) [8]: 5%
Population Membrane Permeable-Phenotype (%) [8]: 11%
Population Mitochondria Different-Phenotype (%) [8]: 8%
Population Mitotic Cells (%) [8]: 58%
Population Normal (%) [8]: 94%
Population Pyknosed Nuclei (%) [8]: 15%
Population Tubulin-Different-Phenotype (%) [8]: 85%
Total Cell Count [8]: 85
Population Apoptotic (%) [9]: 76%
Population Fragmented Nuclei (%) [9]: 21%
Population Healthy Nuclei (%) [9]: 65%
Population Hoechst High Intensity Objects (%) [9]: 6%
Population Membrane Permeable-Phenotype (%) [9]: 3%
Population Mitochondria Different-Phenotype (%) [9]: 8%
Population Mitotic Cells (%) [9]: 23%
Population Normal (%) [9]: 93%
Population Pyknosed Nuclei (%) [9]: 12%
Population Tubulin-Different-Phenotype (%) [9]: 57%
Total Cell Count [9]: 144
Population Apoptotic (%) [10]: 44%
Population Fragmented Nuclei (%) [10]: 36%
Population Healthy Nuclei (%) [10]: 40%
Population Hoechst High Intensity Objects (%) [10]: 7%
Population Membrane Permeable-Phenotype (%) [10]: 5%
Population Mitochondria Different-Phenotype (%) [10]: 7%
Population Mitotic Cells (%) [10]: 55%
Population Normal (%) [10]: 92%
Population Pyknosed Nuclei (%) [10]: 22%
Population Tubulin-Different-Phenotype (%) [10]: 77%
Total Cell Count [10]: 141
Population Apoptotic (%) [11]: 72%
Population Fragmented Nuclei (%) [11]: 24%
Population Healthy Nuclei (%) [11]: 54%
Population Hoechst High Intensity Objects (%) [11]: 9%
Population Membrane Permeable-Phenotype (%) [11]: 0%
Population Mitochondria Different-Phenotype (%) [11]: 20%
Population Mitotic Cells (%) [11]: 27%
Population Normal (%) [11]: 90%
Population Pyknosed Nuclei (%) [11]: 20%
Population Tubulin-Different-Phenotype (%) [11]: 55%
Total Cell Count [11]: 117
Population Apoptotic (%) [12]: 12%
Population Fragmented Nuclei (%) [12]: 47%
Population Healthy Nuclei (%) [12]: 44%
Population Hoechst High Intensity Objects (%) [12]: 0%
Population Membrane Permeable-Phenotype (%) [12]: 8%
Population Mitochondria Different-Phenotype (%) [12]: 13%
Population Mitotic Cells (%) [12]: 87%
Population Normal (%) [12]: 99%
Population Pyknosed Nuclei (%) [12]: 7%
Population Tubulin-Different-Phenotype (%) [12]: 73%
Total Cell Count [12]: 102
